In ChEMBL document CHEMBL1799933, “Discovery of a selective allosteric M1 receptor modulator with suitable development properties based on a quinolizidinone carboxylic acid scaffold” (J Med Chem, 2011):
Active and inactive are the calls of the source. The calls are words filed in the database; no cut-off is given here.

What was measured:
[1] = Plasma protein binding in rat serum by equilibrium dialysis method; format: ADME, cell-free; conditions: read-out: PPB (converted)
Method in brief: (§1)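 Protein binding measured by equilibrium dialysis against rat or human serum.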

[2] = Plasma protein binding in human serum by equilibrium dialysis method; format: ADME, cell-free; conditions: read-out: PPB (converted); method in brief: as §1
[3] = target: T1, Muscarinic acetylcholine receptor M1 (Homo sapiens) (UniProt P11229); experiment: Agonist activity at human muscarinic M1 receptor expressed in CHONFAT cells assessed as enhancement of acetylcholine-induced calcium mobilization preincubated for 4 mins measured after 1 hr by FLIPR assay; format: functional, cell-based
T1 sequence (whole entry): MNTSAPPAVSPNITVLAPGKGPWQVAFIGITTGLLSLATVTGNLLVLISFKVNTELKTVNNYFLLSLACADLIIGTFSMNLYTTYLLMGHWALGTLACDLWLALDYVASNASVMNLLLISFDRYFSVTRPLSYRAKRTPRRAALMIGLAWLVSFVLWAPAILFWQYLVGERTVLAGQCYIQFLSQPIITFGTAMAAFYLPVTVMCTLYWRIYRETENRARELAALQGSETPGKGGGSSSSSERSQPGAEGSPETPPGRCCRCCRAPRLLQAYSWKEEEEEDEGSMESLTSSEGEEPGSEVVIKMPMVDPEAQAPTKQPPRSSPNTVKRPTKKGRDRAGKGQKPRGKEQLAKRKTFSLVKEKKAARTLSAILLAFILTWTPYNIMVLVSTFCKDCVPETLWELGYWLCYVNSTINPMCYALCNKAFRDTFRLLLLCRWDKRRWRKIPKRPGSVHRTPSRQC
Method in brief: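 CHO-NFAT cells expressing the named muscarinic receptor (human M1–M4; rhesus, dog or rat M1 in CHO-K1) were plated at 25,000 cells/well and grown overnight at 37 °C, 6% CO2. Cells were loaded with 1 μM Fluo-4AM for 1 h, washed, and preincubated 4 min with serially diluted compound (final DMSO 0.67%). They were then stimulated 4 min with an EC20 of ACh, and Ca2+ flux was read by FLIPR384.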

Mus musculus [4] = experiment: Antiamnesic activity against scopolamine-induced dementia in ip dosed B6SJL mouse assessed as increase in freezing behavior at 33 uM plasma concentration; format: functional, organism-based
Mus musculus [5] = experiment: Antiamnesic activity against scopolamine-induced dementia in ip dosed B6SJL mouse assessed as increase in freezing behavior at 7.4 uM plasma concentration; format: functional, organism-based
Canis familiaris = experiment: Metabolic stability in po dosed portal vein cannulated dog assessed as level of presystemic G1 glucuronidation by scintillation counting; format: ADME, organism-based, Canis lupus familiaris; conditions: in vivo
Cerebrospinal fluid = experiment: Drug level in Sprague-Dawley rat cerebrospinal fluid at 10 mg/kg, po; format: ADME, organism-based; design: dose 10 mg/kg, route oral; conditions: in vivo, read-out: Drug uptake
Method in brief: (§2)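 Rats dosed orally at 10 mpk. Plasma, brain and CSF sampled at 2 h and concentrations determined by bioanalysis.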

[6] = Passive permeability of the compound at 5 uM; format: ADME; conditions: not told
[7] = Fraction unbound in human plasma; format: ADME, cell-free
[8] = Ratio of drug level in brain to plasma of Sprague-Dawley rat at 10 mg/kg, po; format: ADME, organism-based; design: dose 10 mg/kg, route oral; conditions: read-out: BPR; method in brief: as §2
Plasma = experiment: Drug level in Sprague-Dawley rat plasma at 10 mg/kg, po; format: ADME, organism-based; design: dose 10 mg/kg, route oral; conditions: in vivo; method in brief: as §2
[9] = Fraction unbound in rat plasma; format: ADME, cell-free
[10] = Ratio of drug level in cerebrospinal fluid to fraction unbound level in plasma of Sprague-Dawley rat at 10 mg/kg, po; format: ADME, organism-based; design: dose 10 mg/kg, route oral; conditions: in vivo
Brain = experiment: Drug level Sprague-Dawley rat brain at 10 mg/kg, po; format: ADME, organism-based; design: dose 10 mg/kg, route oral; conditions: in vivo, read-out: Drug uptake; method in brief: as §2
[11] = Lipophilicity, log P of the compound; format: physicochemical; conditions: octanol/water
[12] = Half life in rat at 3 mg/kg, po and 1 mg/kg, iv; format: ADME, organism-based; conditions: in vivo
Method in brief: (§3)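 Rats (n = 2) dosed orally at 3 mg/kg and IV at 1 mg/kg. Interanimal variability under 20% for all values.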

[13] = Half life in dog at 3 mg/kg, po and 1 mg/kg, iv; format: ADME, organism-based, Canis lupus familiaris; conditions: in vivo
Method in brief: (§4)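 Dog PK, n = 2 animals. Given orally at 3 mg/kg and intravenously at 1 mg/kg. Interanimal variability under 20% for all values.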

[14] = Clearance in rat at 3 mg/kg, po and 1 mg/kg, iv; format: ADME, organism-based; conditions: in vivo; method in brief: as §3
[15] = Oral bioavailability in rat at 3 mg/kg; format: ADME, organism-based; conditions: in vivo; method in brief: as §3
[16] = Clearance in dog at 3 mg/kg, po and 1 mg/kg, iv; format: ADME, organism-based, Canis lupus familiaris; conditions: in vivo; method in brief: as §4
[17] = Oral bioavailability in dog at 3 mg/kg; format: ADME, organism-based, Canis lupus familiaris; conditions: in vivo; method in brief: as §4

Row | Structure (SMILES) | fraction unbound [1] | fraction unbound [2] | IP [3] [nM] | also measured
1 | COc1ccnc(C2(C#N)CCN(Cc3cc(C(=O)O)c(=O)n4ccccc34)CC2)c1 | 0.485 | 0.217 | 224 | 
2 | Cc1cccnc1C1(C#N)CCN(Cc2cc(C(=O)O)c(=O)n3ccccc23)CC1 |  |  | 1940 | 
3 | N#CC1(c2cccc(Cl)n2)CCN(Cc2cc(C(=O)O)c(=O)n3ccccc23)CC1 | 0.218 | 0.071 | 133 | 
4 | COc1ccc(Cn2cc(C(=O)O)c(=O)c3ccccc32)cc1 |  |  |  | Activity (Mus musculus [4]): Active
5 | N#CC1(c2ccccc2F)CCN(Cc2cc(C(=O)O)c(=O)n3ccccc23)CC1 | 0.102 | 0.055 | 81 | 
6 | Cc1cccc(C2(C#N)CCN(Cc3cc(C(=O)O)c(=O)n4ccccc34)CC2)n1 | 0.249 | 0.158 | 148 | 
7 | N#Cc1ccc(N2CCN(Cc3cc(C(=O)O)c(=O)n4ccccc34)CC2)cc1 |  |  |  | Activity (Mus musculus [5]): Active
8 | O=C(O)c1cc(CN2CCC(c3ccccc3)CC2)c2ccccn2c1=O |  |  | 1340 | 
9 | N#CC1(c2cc(C(F)(F)F)ccn2)CCN(Cc2cc(C(=O)O)c(=O)n3ccccc23)CC1 |  |  | 2720 | 
10 | Cc1cccc(C2(C#N)CCN(Cc3cc(C(=O)O)c(=O)n4ccccc34)CC2)c1 | 0.059 | 0.048 | 88 | 
11 | N#CC1(c2cc(F)ccn2)CCN(Cc2cc(C(=O)O)c(=O)n3ccccc23)CC1 |  |  | 244 | 
12 | [3H]OC(=O)c1cc(CN2CCC(C#N)(c3ccccn3)CC2)c2ccccn2c1=O |  |  |  | Stability (Canis familiaris): 50%
13 | COc1ccccc1C1(C#N)CCN(Cc2cc(C(=O)O)c(=O)n3ccccc23)CC1 |  |  | 164 | 
14 | N#CC1(c2ccccc2)CCN(Cc2cc(C(=O)O)c(=O)n3ccccc23)CC1 | 0.135 | 0.101 | 151 | concentration (Cerebrospinal fluid): 8 nM; Papp at 5 µM [6]: 27 ×10⁻⁶ cm/s; fraction unbound [7]: 0.1; Kp [8]: 0.39; concentration (Plasma): 321 nM; fraction unbound [9]: 0.1; Ratio [10]: 0.25; concentration (Brain): 127 nM
15 | N#CC1(c2cccc(F)c2)CCN(Cc2cc(C(=O)O)c(=O)n3ccccc23)CC1 |  |  | 562 | 
16 | N#CC1(c2cccnc2)CCN(Cc2cc(C(=O)O)c(=O)n3ccccc23)CC1 | 0.509 | 0.361 | 363 | concentration (Cerebrospinal fluid): 40 nM; logP [11]: -0.4; Papp at 5 µM [6]: 39 ×10⁻⁶ cm/s; concentration (Plasma): 1720 nM; Ratio [10]: < 0.1
17 | Cc1ccccc1C1(C#N)CCN(Cc2cc(C(=O)O)c(=O)n3ccccc23)CC1 | 0.051 | 0.038 | 68 | concentration (Cerebrospinal fluid): 16 nM; Papp at 5 µM [6]: 24 ×10⁻⁶ cm/s; Kp [8]: 0.48; concentration (Plasma): 234 nM; Ratio [10]: 0.5; concentration (Brain): 114 nM
18 | N#CC1CCN(Cc2cc(C(=O)O)c(=O)n3ccccc23)CC1 |  |  | 7650 | 
19 | Cc1ccnc(C2(C#N)CCN(Cc3cc(C(=O)O)c(=O)n4ccccc34)CC2)c1 | 0.467 | 0.235 | 44 | concentration (Cerebrospinal fluid): 180 nM; half-life [12]: 1.9 h; half-life [13]: 3.9 h; clearance [14]: 17.7 mL/min/kg; Papp at 5 µM [6]: 27 ×10⁻⁶ cm/s; bioavailability [15]: 24%; Kp [8]: 0.07; concentration (Plasma): 3070 nM; Ratio [10]: 0.25; clearance [16]: 10.1 mL/min/kg; concentration (Brain): 233 nM; bioavailability [17]: 47%
20 | N#CC1(c2cc(-c3ccccc3)ccn2)CCN(Cc2cc(C(=O)O)c(=O)n3ccccc23)CC1 |  |  | 659 | 
21 | CSc1cccc(C2(C#N)CCN(Cc3cc(C(=O)O)c(=O)n4ccccc34)CC2)n1 | 0.057 | 0.012 | 100 | 
22 | CCc1ccnc(C2(C#N)CCN(Cc3cc(C(=O)O)c(=O)n4ccccc34)CC2)c1 | 0.272 | 0.134 | 84 | 
23 | N#CC1(c2ccc(F)cc2)CCN(Cc2cc(C(=O)O)c(=O)n3ccccc23)CC1 |  |  | 194 | 
24 | Cc1ccc(C2(C#N)CCN(Cc3cc(C(=O)O)c(=O)n4ccccc34)CC2)nc1 | 0.348 | 0.175 | 204 | 
25 | N#CC1(c2ccncc2)CCN(Cc2cc(C(=O)O)c(=O)n3ccccc23)CC1 |  |  | 938 | 
